Results reported in ChEMBL document CHEMBL1146234, “Synthesis and biological evaluation of N-pyrazolyl-N'-alkyl/benzyl/phenylureas: a new class of potent inhibitors of interleukin 8-induced neutrophil chemotaxis” (J Med Chem, 2007).
Active and inactive are the calls of the source. The calls are words filed in the database; no cut-off is given here.

Legend:
[1] = target: Mitogen-activated protein kinase 1 (Homo sapiens) (UniProt P28482); test: Binding affinity to ERK2
[2] = target: Mitogen-activated protein kinase 9 (Homo sapiens) (UniProt P45984); test: Binding affinity to JNK2
[3] = target: T1, Mitogen-activated protein kinase 13 (Homo sapiens) (UniProt O15264); test: Binding affinity p38delta
T1 sequence (whole entry): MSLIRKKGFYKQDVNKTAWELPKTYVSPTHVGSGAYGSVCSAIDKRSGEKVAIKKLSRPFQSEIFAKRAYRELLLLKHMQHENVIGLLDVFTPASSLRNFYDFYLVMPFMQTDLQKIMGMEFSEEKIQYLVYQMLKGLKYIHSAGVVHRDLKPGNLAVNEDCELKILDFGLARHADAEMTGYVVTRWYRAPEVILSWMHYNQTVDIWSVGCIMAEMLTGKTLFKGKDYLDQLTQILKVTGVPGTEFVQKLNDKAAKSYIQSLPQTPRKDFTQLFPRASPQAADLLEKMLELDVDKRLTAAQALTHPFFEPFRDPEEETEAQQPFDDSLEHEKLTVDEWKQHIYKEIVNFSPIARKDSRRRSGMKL

[4] = organism: Homo sapiens; test: Inhibition of pyk2 60-70Kda region in human neutrophils assessed as reduction of IL8 stimulated tyrosin phosphorylation at 0.01 uM after 30 mins
Outline: (§1)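 Neutrophils (2.5 × 10⁷ cells/mL) were treated with 10⁻³ M diisopropylfluorophosphate for 30 min at room temperature. They were then incubated 30 min ± compound and stimulated with 10⁻⁷ M IL8 for 0.5 min. Samples were boiled in SDS buffer and run on 7.5-20% SDS-PAGE, then blotted to nitrocellulose. Blots were probed overnight at 4 °C with anti-phosphotyrosine mAb 4G10 and detected by ECL. Ponceau S staining confirmed equal loading.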

[5] = organism: Homo sapiens; test: Inhibition of pyk2 50Kda region in human neutrophils assessed as reduction of IL8 stimulated tyrosin phosphorylation at 0.01 uM after 30 mins; outline: as §1
[6] = target: T2, Mitogen-activated protein kinase 12 (Homo sapiens) (UniProt P53778); test: Binding affinity to p38-gamma
T2 sequence (whole entry): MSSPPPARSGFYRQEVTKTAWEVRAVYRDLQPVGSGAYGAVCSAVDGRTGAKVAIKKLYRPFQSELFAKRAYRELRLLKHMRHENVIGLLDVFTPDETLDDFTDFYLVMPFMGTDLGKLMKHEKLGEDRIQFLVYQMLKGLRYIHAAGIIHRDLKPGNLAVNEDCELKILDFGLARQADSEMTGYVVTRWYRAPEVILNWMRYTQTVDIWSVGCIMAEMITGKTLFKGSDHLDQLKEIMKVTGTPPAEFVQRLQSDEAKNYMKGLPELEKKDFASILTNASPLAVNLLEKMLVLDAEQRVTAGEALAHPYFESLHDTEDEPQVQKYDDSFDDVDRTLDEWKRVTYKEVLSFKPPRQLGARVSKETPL

[7] = target: RAC-alpha serine/threonine-protein kinase (Homo sapiens) (UniProt P31749); test: Inhibition of IL8-induced Akt phosphorylation in human neutrophils at 0.01 uM
Outline: (§2)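 Purified human neutrophils (1 × 10⁷ cells/mL) were pretreated 30 min with compound, then exposed to 10 nM IL8 or none for 5 min at 37 °C. Cells were lysed in NP40 buffer, and protein was quantified by BCA. Then […] protein per lane was run on 12% SDS-PAGE, blotted to nitrocellulose, and probed overnight at 4 °C with anti-phospho-Akt mAb. Detection was by ECL.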

[8] = tested on: Neutrophil; test: Cytotoxicity against human neutrophils assessed as viable cells after 2 hrs; type: functional; set-up: concentration or dose not given beside the values
Outline: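 Human neutrophils (2 × 10⁶/mL) from healthy donors were incubated 2 h at 37 °C under CO₂ in HBSS:PBS (3:1) with 1 mg/mL BSA, with compounds. Membrane integrity was read by fluorescein diacetate/ethidium bromide staining for 10 min at room temperature, under UV dark-field microscopy. Green cells were scored viable; red nuclei were scored necrotic.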

[9] = organism: Homo sapiens; test: Inhibition of pyk2 60-70Kda region in human neutrophils assessed as reduction of IL8 stimulated tyrosin phosphorylation at 0.05 uM after 30 mins; outline: as §1
[10] = target: RAC-alpha serine/threonine-protein kinase (Homo sapiens) (UniProt P31749); test: Inhibition of IL8-induced Akt phosphorylation in human neutrophils at 0.05 uM; outline: as §2
[11] = organism: Homo sapiens; test: Inhibition of pyk2 50Kda region in human neutrophils assessed as reduction of IL8 stimulated tyrosin phosphorylation at 0.05 uM after 30 mins; outline: as §1
[12] = target: RAC-alpha serine/threonine-protein kinase (Homo sapiens) (UniProt P31749); test: Inhibition of IL8-induced Akt phosphorylation in human neutrophils at 0.06 uM; outline: as §2
[13] = organism: Homo sapiens; test: Inhibition of pyk2 50Kda region in human neutrophils assessed as reduction of IL8 stimulated tyrosin phosphorylation at 0.06 uM after 30 mins; outline: as §1
[14] = organism: Homo sapiens; test: Inhibition of pyk2 60-70Kda region in human neutrophils assessed as reduction of IL8 stimulated tyrosin phosphorylation at 0.06 uM after 30 mins; outline: as §1

Mitogen-activated protein kinase 9 (Homo sapiens), sequence (P45984 whole entry, looked up): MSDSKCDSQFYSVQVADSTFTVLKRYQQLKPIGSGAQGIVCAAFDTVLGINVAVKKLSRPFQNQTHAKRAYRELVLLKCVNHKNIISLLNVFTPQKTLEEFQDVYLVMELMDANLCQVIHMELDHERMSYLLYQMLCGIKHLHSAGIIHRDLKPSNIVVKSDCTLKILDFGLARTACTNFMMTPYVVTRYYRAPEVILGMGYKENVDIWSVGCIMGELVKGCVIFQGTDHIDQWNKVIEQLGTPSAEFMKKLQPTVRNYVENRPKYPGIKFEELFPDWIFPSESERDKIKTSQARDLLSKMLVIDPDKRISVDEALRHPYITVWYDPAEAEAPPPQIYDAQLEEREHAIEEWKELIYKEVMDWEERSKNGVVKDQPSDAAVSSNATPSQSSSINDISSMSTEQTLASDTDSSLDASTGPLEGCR
RAC-alpha serine/threonine-protein kinase (Homo sapiens), sequence (P31749 whole entry): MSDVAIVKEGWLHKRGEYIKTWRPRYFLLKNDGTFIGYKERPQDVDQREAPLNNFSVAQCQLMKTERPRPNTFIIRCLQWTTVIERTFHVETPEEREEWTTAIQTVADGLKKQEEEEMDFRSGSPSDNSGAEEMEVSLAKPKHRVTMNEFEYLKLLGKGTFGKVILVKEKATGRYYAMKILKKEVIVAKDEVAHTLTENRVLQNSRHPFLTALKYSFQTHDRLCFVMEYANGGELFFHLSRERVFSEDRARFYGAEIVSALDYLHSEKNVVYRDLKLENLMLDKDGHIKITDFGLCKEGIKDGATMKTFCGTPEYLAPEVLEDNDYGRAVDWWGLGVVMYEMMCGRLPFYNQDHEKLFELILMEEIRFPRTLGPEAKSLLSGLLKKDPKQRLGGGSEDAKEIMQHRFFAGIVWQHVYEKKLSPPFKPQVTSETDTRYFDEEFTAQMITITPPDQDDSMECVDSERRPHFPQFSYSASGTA
Mitogen-activated protein kinase 1 (Homo sapiens), sequence (P28482 whole entry): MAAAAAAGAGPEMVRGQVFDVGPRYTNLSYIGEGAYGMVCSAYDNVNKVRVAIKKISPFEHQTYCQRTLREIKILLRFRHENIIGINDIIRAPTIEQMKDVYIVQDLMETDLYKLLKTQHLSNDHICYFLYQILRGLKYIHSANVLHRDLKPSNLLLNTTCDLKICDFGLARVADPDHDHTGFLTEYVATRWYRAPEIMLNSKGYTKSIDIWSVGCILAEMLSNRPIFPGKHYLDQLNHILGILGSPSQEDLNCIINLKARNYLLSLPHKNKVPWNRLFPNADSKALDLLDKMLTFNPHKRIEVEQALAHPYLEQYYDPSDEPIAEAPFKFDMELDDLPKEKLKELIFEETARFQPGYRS

Compound | Activity [1] | Activity [2] | Activity [3] | inhibition [4] | inhibition [5] | Activity [6] | Activity [7] | Activity [8] | inhibition [9] | Activity [10] | inhibition [11] | Activity [12] | inhibition [13] | inhibition [14]
CCOC(=O)c1cnn(CC(O)c2ccccc2)c1NC(=O)NCc1ccccc1 (centres undefined) | inactive | inactive | inactive | 63% | 70% | inactive | inactive | 90% |  |  |  |  |  | 
CCOC(=O)c1cnn(CC(O)c2ccccc2)c1NC(=O)Nc1ccccc1 (centres undefined) | inactive | inactive | inactive |  |  | inactive |  | 90% | 81% | inactive | 71% |  |  | 
CCOC(=O)c1cnn(CC(O)c2ccccc2)c1NC(=O)NC(C)C (centres undefined) | inactive | inactive | inactive |  |  | inactive |  | 90% |  |  |  | inactive | 20% | 53%
